# Measured values: ChEMBL document CHEMBL2163334, “Discovery of highly potent and selective pan-Aurora kinase inhibitors with enhanced in vivo antitumor therapeutic index” (J Med Chem, 2012)
# Active and inactive are the calls of the source. The rule behind the calls is not given here.
# What was measured:
# Rattus norvegicus [1] = assay: Toxicity in athymic nude rat bearing human HCT116 cells assessed as adverse effects at 5 to 10 mg/kg, iv administered QD for 4 days per week followed by 3 days off per week for 3 weeks; assay type: organism-based, HCT-116; design: dose 5-10 mg/kg, route intravenous; conditions: in vivo
# Summary of the method: (§1)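 Subcutaneous flank HCT-116 xenografts in nude rats; at Day 1 groups of 10 with mean tumor 301-306 mm³. Tail-vein iv in TPPW (2% Tween-80, 5% propylene glycol, 10% PG-400, 83% water) at 10 mL/kg, weight-adjusted: days 1,3,5,8,10,12,15,17,19 or days 1-4, 8-11, 15-18. Irinotecan control 100 mg/kg ip weekly ×3.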
# Rattus norvegicus [2] = assay: Toxicity in athymic nude rat bearing human HCT116 cells assessed body weight loss up to 20 mg/kg, iv administered every other day from day 10 post tumor-injection for 3 weeks; assay type: organism-based, HCT-116; design: dose 20 mg/kg, route intravenous; conditions: in vivo, 504 h; summary of the method: as §1
# [3] = Volume of distribution in Nu/Nu rat at 15 mg/kg, iv administered using TPPW as vehicle; assay type: ADME, organism-based; design: dose 15 mg/kg, route intravenous; conditions: in vivo
# Summary of the method: (§2)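 Plasma from K3 EDTA blood at 5, 15, 30 min, 1, 2, 4, 6, 24 h; acetonitrile extraction with internal standard, LC-MS/MS on C8 column, 5-95% ACN gradient with 0.05% formic acid.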
# [4] = Clearance in athymic Nu/Nu rat at 50 mg/kg, iv administered using TPPW as vehicle; assay type: ADME, organism-based; design: dose 50 mg/kg, route intravenous; conditions: in vivo; summary of the method: as §2
# [5] = Half life in Sprague-Dawley rat at 1 mg/kg, iv administered using PEG400/water as vehicle; assay type: ADME, organism-based; design: dose 1 mg/kg, route intravenous; conditions: in vivo
# Summary of the method: (§3)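 SD rats fasted overnight, given 1 mg/kg iv in PEG400/water (3:1, v/v); three per arm. Blood into K3 EDTA at 5, 15, 30 min, 1, 2, 4, 6, 24 h, spun at 4 °C; plasma extracted with six volumes acetonitrile plus internal standard and quantified by LC-MS/MS (C8 column, formic acid/ACN gradient).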
# HCT-116 [6] = assay: Antitumor activity against human HCT116 cells xenografted in iv dosed athymic nude rat assessed as tumor growth inhibition administered every other day from day 10 post tumor-injection for 3 weeks relative to vehicle treated control; assay type: functional, organism-based; summary of the method: as §1
# [7] = Volume of distribution in Sprague-Dawley rat at 1 mg/kg, iv administered using PEG400/water as vehicle; assay type: ADME, organism-based; design: dose 1 mg/kg, route intravenous; conditions: in vivo; summary of the method: as §3
# [8] = AUC (0 to infinity) in Sprague-Dawley rat at 1 mg/kg, iv administered using PEG400/water as vehicle; assay type: ADME, organism-based; design: time infinity, dose 1 mg/kg, route intravenous; conditions: plasma; summary of the method: as §3
# [9] = Clearance in athymic Nu/Nu rat at 5 mg/kg, iv administered using TPPW as vehicle; assay type: ADME, organism-based; design: dose 5 mg/kg, route intravenous; conditions: in vivo; summary of the method: as §2
# HCT-116 [10] = assay: Antitumor activity against human HCT116 cells xenografted in athymic nude rat assessed as tumor growth inhibition at 5 mg/kg, iv administered every other day from day 10 post tumor-injection for 3 weeks relative to vehicle treated control; assay type: functional; conditions: read-out: TGI; summary of the method: as §1
# Aurora kinase B [11] = molecular target: T1, Aurora kinase B (Homo sapiens, UniProt Q96GD4); assay: Inhibition of Aurora kinase B in human HCT116 cells assessed as induction of 8N polyploidy; assay type: cell-based; conditions: HCT-116
# HCT-116 [12] = assay: Antitumor activity against human HCT116 cells xenografted in athymic nude rat assessed as tumor growth inhibition at 10 mg/kg, iv administered QD for 4 days per week followed by 3 days off per week for 3 weeks; assay type: functional, organism-based; design: dose 10 mg/kg; summary of the method: as §1
# Aurora kinase C = molecular target: T2, Aurora kinase C (Homo sapiens, UniProt Q9UQB9); assay: Binding affinity to Aurora kinase C
# T2 sequence (Q9UQB9 whole entry): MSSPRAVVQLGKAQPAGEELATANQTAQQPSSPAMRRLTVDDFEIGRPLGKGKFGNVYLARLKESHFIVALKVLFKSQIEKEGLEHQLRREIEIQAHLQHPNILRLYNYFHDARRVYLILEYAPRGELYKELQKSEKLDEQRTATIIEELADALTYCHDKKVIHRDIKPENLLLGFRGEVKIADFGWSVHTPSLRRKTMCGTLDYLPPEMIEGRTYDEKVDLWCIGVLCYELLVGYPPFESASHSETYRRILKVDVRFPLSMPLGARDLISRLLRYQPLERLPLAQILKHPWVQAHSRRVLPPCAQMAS
# HCT-116 [13] = assay: Antiproliferative activity against human HCT116 cells after 72 hrs by BrdU-based ELISA; assay type: functional, cell-based; conditions: HCT-116, 72 h
# Summary of the method: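 HCT-116 cells in McCoy's 5A with 10% FBS and pen/strep, seeded 800 cells/well, left overnight at 37 °C, 5% CO2. Nine-point 3-fold serial dilutions in DMSO added for 72 h; BrdU colorimetric ELISA read at 450 and 690 nm. IC50 is the concentration halving proliferation; duplicate runs averaged.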
# Aurora kinase B [14] = molecular target: T1, Aurora kinase B; assay: Inhibition of Aurora kinase B-mediated histone H3 Ser10 phosphorylation in human HCT116 cells after 2 hrs by sandwich ELISA; assay type: cell-based, HCT-116
# Summary of the method: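 HCT-116 cells seeded 4 × 10⁴/well, 4-6 h at 37 °C, then arrested overnight (16-18 h) with nocodazole at 66 ng/mL final. Treated 2 h with nine-point 3-fold dilutions in DMSO; lysed with phosphatase inhibitor, phospho-H3 (Ser10) sandwich ELISA read at 450 nm. IC50 = 50% inhibition of phosphorylation; duplicate runs averaged.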
# [15] = Half life in Nu/Nu rat at 15 mg/kg, iv administered using TPPW as vehicle; assay type: ADME, organism-based; design: dose 15 mg/kg, route intravenous; conditions: in vivo; summary of the method: as §2
# [16] = Volume of distribution in Nu/Nu rat at 5 mg/kg, iv administered using TPPW as vehicle; assay type: ADME, organism-based; design: dose 5 mg/kg, route intravenous; conditions: in vivo; summary of the method: as §2
# [17] = Half life in Nu/Nu rat at 50 mg/kg, iv administered using TPPW as vehicle; assay type: ADME, organism-based; design: dose 50 mg/kg, route intravenous; conditions: in vivo; summary of the method: as §2
# [18] = AUC (0 to infinity) in Nu/Nu rat at 50 mg/kg, iv administered using TPPW as vehicle; assay type: ADME, organism-based; design: time infinity, dose 50 mg/kg, route intravenous; conditions: plasma; summary of the method: as §2
# Rattus norvegicus [19] = assay: Toxicity in athymic nude rat bearing human HCT116 cells assessed as adverse effects at 2.5 mg/kg, iv administered QD for 4 days per week followed by 3 days off per week for 3 weeks; assay type: organism-based, HCT-116; design: dose 2.5 mg/kg, route intravenous; conditions: in vivo; summary of the method: as §1
# [20] = AUC (0 to infinity) in Nu/Nu rat at 15 mg/kg, iv administered using TPPW as vehicle; assay type: ADME, organism-based; design: dose 15 mg/kg, route intravenous, time infinity; conditions: plasma; summary of the method: as §2
# Aurora kinase B [21] = molecular target: T1, Aurora kinase B; assay: Binding affinity to Aurora kinase B catalytic domain by competition binding assay
# Aurora kinase A [22] = molecular target: T3, Aurora kinase A (Homo sapiens, UniProt O14965); assay: Inhibition of Aurora kinase A autophosphorylation in human HEK293 cells after 2 hrs by phosphor antibody readout assay; assay type: cell-based
# T3 sequence (O14965 whole entry): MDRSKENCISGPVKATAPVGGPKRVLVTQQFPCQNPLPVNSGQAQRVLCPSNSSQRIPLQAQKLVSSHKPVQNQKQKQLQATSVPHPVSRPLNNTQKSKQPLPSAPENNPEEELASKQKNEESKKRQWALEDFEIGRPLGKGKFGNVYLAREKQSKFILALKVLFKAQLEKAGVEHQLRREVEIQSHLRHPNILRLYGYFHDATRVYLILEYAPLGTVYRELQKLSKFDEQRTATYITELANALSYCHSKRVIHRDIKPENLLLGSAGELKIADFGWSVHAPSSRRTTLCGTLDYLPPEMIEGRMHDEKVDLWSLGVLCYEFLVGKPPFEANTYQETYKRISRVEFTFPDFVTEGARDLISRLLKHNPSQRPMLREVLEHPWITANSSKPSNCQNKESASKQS
# Aurora kinase A [23] = molecular target: T3, Aurora kinase A; assay: Binding affinity to Aurora kinase A catalytic domain by competition binding assay
# T1 sequence (Q96GD4 whole entry): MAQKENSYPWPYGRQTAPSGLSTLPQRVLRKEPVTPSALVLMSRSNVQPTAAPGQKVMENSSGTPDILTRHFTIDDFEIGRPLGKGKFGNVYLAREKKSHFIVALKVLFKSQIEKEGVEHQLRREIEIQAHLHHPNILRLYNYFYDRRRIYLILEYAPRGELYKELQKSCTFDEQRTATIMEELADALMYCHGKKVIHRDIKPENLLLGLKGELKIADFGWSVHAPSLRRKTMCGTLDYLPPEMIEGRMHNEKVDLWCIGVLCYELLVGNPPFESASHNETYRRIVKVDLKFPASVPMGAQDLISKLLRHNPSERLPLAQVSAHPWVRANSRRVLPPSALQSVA
structure (smiles),measurement,setting,value
Cc1cc(Nc2nc(Sc3ccc(NC(=O)CN4CC[C@@H](C(=O)N5CCC(F)(F)C5)C4)cc3)nn3cccc23)n[nH]1,Activity,Rattus norvegicus [1],Non-toxic
same,Activity,Rattus norvegicus [2],Non-toxic
same,Vd,[3],0.8 L/kg
same,clearance,[4],5.23 mL/min/kg
same,half-life,[5],17.5 h
same,TGI,HCT-116 [6],Active
same,Vd,[7],7 L/kg
same,AUC(0-inf),[8],1.4 µM·h
same,clearance,[9],19.2 mL/min/kg
same,inhibition in vivo at 5 mg/kg,HCT-116 [10],45%
same,inhibition,Aurora kinase B [11],Dose-dependent effect
same,TGI,HCT-116 [12],Active
same,Kd,Aurora kinase C,< 10 nM
same,IC50,HCT-116 [13],1.2 nM
same,IC50,Aurora kinase B [14],6.1 nM
same,half-life,[15],3.7 h
same,Vd,[16],0.7 L/kg
same,half-life,[17],2.9 h
same,AUC(0-inf),[18],181 µM·h
same,Activity,Rattus norvegicus [19],Non-toxic
same,AUC(0-inf),[20],34.4 µM·h
same,Kd,Aurora kinase B [21],1.7 nM
same,IC50,Aurora kinase A [22],1 nM
same,Kd,Aurora kinase A [23],5.8 nM
